How the values were obtained:
[1] = target: T1, Alpha-2A adrenergic receptor (Homo sapiens, UniProt P08913); experiment: Agonist activity at human alpha2A adrenoceptor expressed in CHO-K1 cells after 30 mins by [35S]GTPgammaS binding assay; format: functional, cell-based
T1 sequence (P08913 whole entry): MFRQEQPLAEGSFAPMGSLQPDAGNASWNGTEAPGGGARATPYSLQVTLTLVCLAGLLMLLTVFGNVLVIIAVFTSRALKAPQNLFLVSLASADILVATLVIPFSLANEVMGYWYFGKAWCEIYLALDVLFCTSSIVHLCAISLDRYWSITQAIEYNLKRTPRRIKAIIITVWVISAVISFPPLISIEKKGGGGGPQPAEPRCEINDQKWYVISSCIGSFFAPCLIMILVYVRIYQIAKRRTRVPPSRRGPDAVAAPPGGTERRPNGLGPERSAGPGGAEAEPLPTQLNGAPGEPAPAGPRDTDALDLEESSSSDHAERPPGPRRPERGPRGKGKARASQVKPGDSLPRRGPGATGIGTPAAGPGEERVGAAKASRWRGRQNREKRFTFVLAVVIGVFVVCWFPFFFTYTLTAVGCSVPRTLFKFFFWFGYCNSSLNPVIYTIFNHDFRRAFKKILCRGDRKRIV
Summary of the method: (§1)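 Membranes from CHO cells stably expressing human α2A-AR (5 µg protein) were incubated with 7 or 8 serial dilutions of compound and 0.1 nM [35S]GTPγS. Buffer: 25 mM Tris, 1 mM EDTA, 5 mM MgCl2, 20 mM NaCl, 1 µM GDP, 1 mM DTT, 30 µM ascorbic acid, pH 7.4. Incubation 30 min at RT, then vacuum filtration and scintillation counting. Run in duplicate, at least 3 repeats.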

[2] = target: T2, Adrenergic receptor alpha-1 (Rattus norvegicus, UniProt P15823+P23944+P43140); experiment: Displacement of [3H]prazosin from alpha1-adrenoceptor in Sprague-Dawley rat brain membranes after 45 mins by liquid scintillation counting; format: cell membranes, Membrane
T2 sequence (P15823 whole entry): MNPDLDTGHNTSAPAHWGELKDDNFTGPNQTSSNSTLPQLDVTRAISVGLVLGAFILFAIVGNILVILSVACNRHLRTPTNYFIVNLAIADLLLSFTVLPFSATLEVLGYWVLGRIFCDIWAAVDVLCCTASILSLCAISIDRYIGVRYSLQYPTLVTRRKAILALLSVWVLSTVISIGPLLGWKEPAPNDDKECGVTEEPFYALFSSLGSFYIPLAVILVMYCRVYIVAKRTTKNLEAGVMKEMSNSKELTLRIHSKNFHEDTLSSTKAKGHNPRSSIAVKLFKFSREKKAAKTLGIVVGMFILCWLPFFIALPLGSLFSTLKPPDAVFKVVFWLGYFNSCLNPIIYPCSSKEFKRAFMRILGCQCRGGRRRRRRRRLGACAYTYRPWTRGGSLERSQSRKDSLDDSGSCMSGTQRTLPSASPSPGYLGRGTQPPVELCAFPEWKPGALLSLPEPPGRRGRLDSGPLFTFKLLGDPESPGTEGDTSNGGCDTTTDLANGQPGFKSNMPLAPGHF
T2 sequence (P23944 whole entry): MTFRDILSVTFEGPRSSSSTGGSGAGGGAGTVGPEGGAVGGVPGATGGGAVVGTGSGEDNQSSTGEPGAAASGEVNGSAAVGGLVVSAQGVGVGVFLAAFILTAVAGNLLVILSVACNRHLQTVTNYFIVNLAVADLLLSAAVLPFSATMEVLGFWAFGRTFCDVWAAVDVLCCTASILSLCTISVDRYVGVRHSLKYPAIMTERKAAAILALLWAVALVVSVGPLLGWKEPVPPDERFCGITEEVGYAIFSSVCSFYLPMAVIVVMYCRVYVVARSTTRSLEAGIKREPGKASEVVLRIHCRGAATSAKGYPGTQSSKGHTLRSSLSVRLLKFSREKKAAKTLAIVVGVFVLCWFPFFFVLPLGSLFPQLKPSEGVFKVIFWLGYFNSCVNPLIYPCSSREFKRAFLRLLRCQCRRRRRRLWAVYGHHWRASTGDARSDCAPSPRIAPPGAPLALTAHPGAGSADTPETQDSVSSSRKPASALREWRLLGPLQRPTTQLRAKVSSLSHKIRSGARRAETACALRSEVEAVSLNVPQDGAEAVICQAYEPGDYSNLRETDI
T2 sequence (P43140 whole entry): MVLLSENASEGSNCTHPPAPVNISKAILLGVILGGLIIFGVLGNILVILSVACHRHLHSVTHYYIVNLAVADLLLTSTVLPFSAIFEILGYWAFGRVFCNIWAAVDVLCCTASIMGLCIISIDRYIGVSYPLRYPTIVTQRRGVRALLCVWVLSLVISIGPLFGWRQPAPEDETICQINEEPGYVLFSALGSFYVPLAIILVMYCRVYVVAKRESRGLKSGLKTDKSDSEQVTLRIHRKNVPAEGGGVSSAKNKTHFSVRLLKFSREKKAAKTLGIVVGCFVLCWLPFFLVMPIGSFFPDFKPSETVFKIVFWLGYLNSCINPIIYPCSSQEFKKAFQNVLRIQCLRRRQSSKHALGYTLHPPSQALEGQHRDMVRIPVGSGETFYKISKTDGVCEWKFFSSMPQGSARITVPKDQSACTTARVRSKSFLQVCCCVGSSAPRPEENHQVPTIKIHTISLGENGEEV
Summary of the method: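 Crude P2 membranes from brains of male Sprague-Dawley rats (250–280 g), 0.2–0.3 mg protein. Radioligand 1 nM [3H]RX821002 (α2) or [3H]prazosin (α1); 11 concentrations of compound, 0.1 nM–100 µM. Non-specific binding: 10 µM rauwolscine (α2) or 10 µM phenylephrine (α1). Triplicate incubation, RT, 45 min. PEI-soaked glass-fibre filtration, then scintillation counting. Ki by Cheng-Prusoff; 3–4 experiments, or one for low-affinity compounds.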

[3] = target: T3, Alpha-2A adrenergic receptor (Homo sapiens) (UniProt P08913); experiment: Intrinsic activity at human alpha2A adrenoceptor expressed in CHO-K1 cells after 30 mins by [35S]GTPgammaS binding assay relative to norepinephrine; format: functional, cell-based; summary of the method: as §1
T3 sequence (whole entry): T1 sequence (P08913 whole entry)

[4] = target: T1, Alpha-2A adrenergic receptor; experiment: Displacement of [3H]RS-79948-197 from human alpha2A adrenoceptor expressed in CHO-K1 cells after 45 mins by liquid scintillation counting; format: cell-based
Summary of the method: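 Membranes from CHO-K1 cells stably expressing each human α2-AR subtype (6–10 µg protein). Used 0.2 nM [3H]RS-79948-197 and 8 serial dilutions of competitor in 50 mM potassium phosphate, pH 7.4. Non-specific binding defined with 100 µM oxymetazoline. Filtration, then scintillation counting. Run in duplicate, at least 3 repeats. One-site nonlinear fit; IC50 converted to Ki by Cheng-Prusoff.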

## Fc1cccc2cnn(N=C3NCCN3)c12
[1]
  EC50: 0.2 µM
[2]
  Ki: 1.625 µM
[3]
  Intrinsic activity: 18%
[4]
  Ki: 0.065 µM

## Fc1ccc2c(cnn2N=C2NCCN2)c1
[2]
  Ki: 2.32 µM

## Fc1ccc2cnn(CC3=NCCN3)c2c1
[2]
  Ki: 0.5183 µM

## Fc1ccc2cnn(N=C3NCCN3)c2c1
[1]
  EC50: 0.0389 µM
[2]
  Ki: 0.9183 µM
[3]
  Intrinsic activity: 5.2%
[4]
  Ki: 0.033 µM

## Fc1ccc2c(cnn2CC2=NCCN2)c1
[2]
  Ki: 0.4763 µM

Reference: ChEMBL document CHEMBL3351639, “Fluorinated analogues of marsanidine, a highly α2-AR/imidazoline I1 binding site-selective hypotensive agent. Synthesis and biological activities” (Eur J Med Chem, 2014)
